Data set [1] addresses Wee1-like protein kinase (Homo sapiens) (UniProt P30291). Put plainly: Inhibition of recombinant human WEE1 (214 to end residues) at 1 uM using LSNLYHQGKFLQTFCGSPLYRRR as substrate incubated for 40 mins in presence of [gamma-33P]-ATP by scintillation counting method relative to control.
Data set [2] deals with Mast/stem cell growth factor receptor Kit (Homo sapiens), P10721 [D816H]. Put plainly: Inhibition of recombinant human cKIT D816H mutant (544 to end residues) at 1 uM using GGMEDIYFEFMGG as substrate incubated for 40 mins in presence of [gamma-33P]-ATP by scintillation counting method relative to control. Summed up: (§1)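 Tested at a single 1 uM in an outsourced commercial kinase-profiling panel, read as percent inhibition. Each value is the mean of two independent experiments.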

For data set [3], the target named is Receptor-interacting serine/threonine-protein kinase 2 (Homo sapiens) (UniProt O43353). Kind of data set: Inhibition of recombinant human RIPK2 (1 to 299 residues) at 1 uM using myelin basic protein as substrate incubated for 40 mins in presence of [gamma-33P]-ATP by scintillation counting method relative to control.
For data set [4], the target named is T1, Vascular endothelial growth factor receptor 2 (Homo sapiens, UniProt P35968). Put plainly: Inhibition of recombinant human VEGFR2 (790 to end residues) using myelin ba as substrate incubated for 40 mins by [gamma-33P]-ATP based radiometric assay.
T1 sequence (P35968 whole entry): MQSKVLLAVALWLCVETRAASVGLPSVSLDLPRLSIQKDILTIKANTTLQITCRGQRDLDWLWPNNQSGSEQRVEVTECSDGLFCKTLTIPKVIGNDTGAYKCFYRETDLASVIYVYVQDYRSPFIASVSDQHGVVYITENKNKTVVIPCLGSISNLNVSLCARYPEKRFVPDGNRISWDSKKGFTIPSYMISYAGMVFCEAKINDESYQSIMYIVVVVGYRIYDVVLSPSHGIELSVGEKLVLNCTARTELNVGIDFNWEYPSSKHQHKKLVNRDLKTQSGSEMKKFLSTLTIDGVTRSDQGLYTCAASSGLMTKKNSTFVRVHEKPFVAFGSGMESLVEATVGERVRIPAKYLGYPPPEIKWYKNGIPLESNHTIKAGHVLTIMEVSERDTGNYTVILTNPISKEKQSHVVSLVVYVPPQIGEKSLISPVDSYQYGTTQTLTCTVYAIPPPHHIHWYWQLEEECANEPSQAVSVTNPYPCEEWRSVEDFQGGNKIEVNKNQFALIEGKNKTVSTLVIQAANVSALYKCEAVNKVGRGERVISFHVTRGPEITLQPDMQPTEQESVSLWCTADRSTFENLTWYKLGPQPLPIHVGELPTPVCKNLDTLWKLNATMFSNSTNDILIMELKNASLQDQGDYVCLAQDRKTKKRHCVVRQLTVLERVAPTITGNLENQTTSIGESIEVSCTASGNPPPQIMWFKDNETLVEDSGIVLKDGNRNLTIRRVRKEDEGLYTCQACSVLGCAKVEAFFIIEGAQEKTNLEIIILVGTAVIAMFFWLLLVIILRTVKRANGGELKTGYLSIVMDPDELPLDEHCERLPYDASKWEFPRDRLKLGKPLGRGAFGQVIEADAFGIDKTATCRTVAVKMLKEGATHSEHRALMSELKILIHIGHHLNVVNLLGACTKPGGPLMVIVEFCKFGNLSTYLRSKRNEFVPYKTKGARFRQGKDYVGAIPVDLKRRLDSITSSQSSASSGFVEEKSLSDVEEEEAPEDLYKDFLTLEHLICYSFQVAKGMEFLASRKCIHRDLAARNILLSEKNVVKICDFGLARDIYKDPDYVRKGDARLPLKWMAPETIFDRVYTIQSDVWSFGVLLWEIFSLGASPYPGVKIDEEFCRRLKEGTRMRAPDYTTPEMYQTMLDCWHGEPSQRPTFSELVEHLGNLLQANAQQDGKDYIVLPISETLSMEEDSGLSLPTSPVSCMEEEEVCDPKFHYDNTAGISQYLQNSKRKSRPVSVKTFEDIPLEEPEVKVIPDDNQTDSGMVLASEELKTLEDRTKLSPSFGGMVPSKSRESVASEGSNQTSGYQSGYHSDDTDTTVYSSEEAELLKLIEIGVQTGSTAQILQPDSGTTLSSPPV
The target of data set [5] is Insulin-like growth factor 1 receptor (Homo sapiens) (UniProt P08069). Put plainly: Inhibition of recombinant human IGF1R (959 to end residues) at 1 uM using KKKSPGEYVNIEFG as substrate incubated for 40 mins in presence of [gamma-33P]-ATP by scintillation counting method relative to control.
Insulin-like growth factor 1 receptor (Homo sapiens), sequence (P08069 31-736 limits assumed): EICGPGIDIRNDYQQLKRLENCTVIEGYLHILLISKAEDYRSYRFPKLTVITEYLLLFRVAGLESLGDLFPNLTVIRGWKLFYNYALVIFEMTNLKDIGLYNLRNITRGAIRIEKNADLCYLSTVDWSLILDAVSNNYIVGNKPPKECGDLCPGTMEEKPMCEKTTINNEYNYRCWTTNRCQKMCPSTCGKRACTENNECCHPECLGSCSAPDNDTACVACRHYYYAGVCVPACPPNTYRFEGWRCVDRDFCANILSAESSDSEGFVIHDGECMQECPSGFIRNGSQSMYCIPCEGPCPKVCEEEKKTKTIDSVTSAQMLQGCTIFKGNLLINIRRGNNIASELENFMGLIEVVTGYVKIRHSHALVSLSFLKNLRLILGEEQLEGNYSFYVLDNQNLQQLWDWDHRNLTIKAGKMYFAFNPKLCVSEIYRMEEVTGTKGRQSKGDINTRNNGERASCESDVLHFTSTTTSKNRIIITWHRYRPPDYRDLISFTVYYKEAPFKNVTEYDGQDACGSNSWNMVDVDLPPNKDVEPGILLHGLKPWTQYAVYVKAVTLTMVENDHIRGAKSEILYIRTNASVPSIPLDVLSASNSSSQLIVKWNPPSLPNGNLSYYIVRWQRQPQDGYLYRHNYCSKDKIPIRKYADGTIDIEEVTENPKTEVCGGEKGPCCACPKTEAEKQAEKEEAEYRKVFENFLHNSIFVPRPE
Insulin-like growth factor 1 receptor (Homo sapiens), sequence (P08069 741-1367 limits assumed): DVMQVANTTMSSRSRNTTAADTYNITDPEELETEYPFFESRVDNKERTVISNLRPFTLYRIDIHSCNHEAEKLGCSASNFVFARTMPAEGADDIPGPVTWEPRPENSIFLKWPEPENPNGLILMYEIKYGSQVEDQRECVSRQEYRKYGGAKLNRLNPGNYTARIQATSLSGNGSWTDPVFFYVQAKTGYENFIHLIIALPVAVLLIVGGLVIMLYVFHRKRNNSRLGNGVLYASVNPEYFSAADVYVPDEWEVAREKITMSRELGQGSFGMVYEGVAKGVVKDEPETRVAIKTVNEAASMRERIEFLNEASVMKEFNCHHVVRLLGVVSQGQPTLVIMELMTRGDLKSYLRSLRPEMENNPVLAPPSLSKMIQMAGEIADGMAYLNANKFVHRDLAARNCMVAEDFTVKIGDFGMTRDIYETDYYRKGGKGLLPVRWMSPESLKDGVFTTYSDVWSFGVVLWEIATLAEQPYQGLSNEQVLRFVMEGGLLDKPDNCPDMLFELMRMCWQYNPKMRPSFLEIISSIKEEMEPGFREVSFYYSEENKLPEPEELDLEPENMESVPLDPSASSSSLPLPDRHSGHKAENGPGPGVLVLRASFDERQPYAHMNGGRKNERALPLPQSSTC
For data set [6], the target named is Calcium/calmodulin-dependent protein kinase type 1B (Homo sapiens) (UniProt Q6P2M8). Kind of data set: Inhibition of recombinant full length human CAMKIbeta at 1 uM using KKLRRTLSFAEP as substrate incubated for 40 mins in presence of [gamma-33P]-ATP by scintillation counting method relative to control. In short, it runs like this: (§2)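 Kinase panel profiling at 1 μM performed by Eurofins KinaseProfiler; percent inhibition reported as mean of two independent experiments.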

Data set [7] concerns the target Ribosomal protein S6 kinase beta-1 (Homo sapiens) (UniProt P23443). Kind of data set: Inhibition of recombinant human p70S6K (1 to 421 residues) at 1 uM using KKRNRTLTV as substrate incubated for 40 mins in presence of [gamma-33P]-ATP by scintillation counting method relative to control.
Data set [8] addresses Calcium/calmodulin-dependent protein kinase type 1D (Homo sapiens) (UniProt Q8IU85). Kind of data set: Inhibition of recombinant full length human CAMKIdelta at 1 uM using calmodulin as substrate incubated for 40 mins in presence of [gamma-33P]-ATP by scintillation counting method relative to control. In short, it runs like this: as §2
Data set [9] has as its target Dual specificity mitogen-activated protein kinase kinase 7 (Homo sapiens) (UniProt O14733). Put plainly: Inhibition of recombinant human MKK7beta (2 to end residues) at 1 uM using unactive JNK1a1 as substrate incubated for 40 mins in presence of [gamma-33P]-ATP by scintillation counting method relative to control.
Data set [10] has as its target Mitogen-activated protein kinase 1 (Homo sapiens) (UniProt P28482). Put plainly: Inhibition of recombinant human full length MAPK2 at 1 uM using myelin basic protein as substrate incubated for 40 mins in presence of [gamma-33P]-ATP by scintillation counting method relative to control. Summed up:
as §1

The target of data set [11] is Rhodopsin kinase GRK7 (Homo sapiens) (UniProt Q8WTQ7). Kind of data set: Inhibition of recombinant human full length GRK7 at 1 uM using casein as substrate incubated for 40 mins in presence of [gamma-33P]-ATP by scintillation counting method relative to control.
The subject of data set [12] is HeLa. Put plainly: Induction of cell cycle arrest in human HeLa cells assessed as accumulation in G2/M phase at 40 to 80 nM incubated for 36 hrs by propidium iodide staining based flow cytometry. Type of data set: functional. In short, it runs like this: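 Cells were treated with graded concentrations for 36 h, then fixed overnight in 70% ice-cold ethanol at 4°C and resuspended in PBS. Staining used 50 µg/ml PI plus 5 µg/ml RNase at 37°C for 30 min. DNA content was analysed by FACS to give G0/G1, S and G2/M fractions.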
For orientation: In flow cytometry, cells or beads pass a laser one at a time.

A short description of data set [13]: n-octanol/water partition coefficient, log P of the compound by shake flask method based HPLC analysis. Type of data set: physicochemical.
In data set [14] the target is Tyrosine-protein kinase HCK (Homo sapiens) (UniProt P08631). Kind of data set: Inhibition of recombinant activated human HCK (230 to 497 residues) at 1 uM using GGMEDIYFEFMGGKKK as substrate incubated for 40 mins in presence of [gamma-33P]-ATP by scintillation counting method relative to control. In short, it runs like this:
as §2

The target in data set [15] is Ribosomal protein S6 kinase alpha-1 (Homo sapiens) (UniProt Q15418). Kind of data set: Inhibition of recombinant human full length RSK1 at 1 uM using KKKNRTLSVA as substrate incubated for 40 mins in presence of [gamma-33P]-ATP by scintillation counting method relative to control. In short, it runs like this: as §1
Ribosomal protein S6 kinase alpha-1 (Homo sapiens), sequence (Q15418 whole entry): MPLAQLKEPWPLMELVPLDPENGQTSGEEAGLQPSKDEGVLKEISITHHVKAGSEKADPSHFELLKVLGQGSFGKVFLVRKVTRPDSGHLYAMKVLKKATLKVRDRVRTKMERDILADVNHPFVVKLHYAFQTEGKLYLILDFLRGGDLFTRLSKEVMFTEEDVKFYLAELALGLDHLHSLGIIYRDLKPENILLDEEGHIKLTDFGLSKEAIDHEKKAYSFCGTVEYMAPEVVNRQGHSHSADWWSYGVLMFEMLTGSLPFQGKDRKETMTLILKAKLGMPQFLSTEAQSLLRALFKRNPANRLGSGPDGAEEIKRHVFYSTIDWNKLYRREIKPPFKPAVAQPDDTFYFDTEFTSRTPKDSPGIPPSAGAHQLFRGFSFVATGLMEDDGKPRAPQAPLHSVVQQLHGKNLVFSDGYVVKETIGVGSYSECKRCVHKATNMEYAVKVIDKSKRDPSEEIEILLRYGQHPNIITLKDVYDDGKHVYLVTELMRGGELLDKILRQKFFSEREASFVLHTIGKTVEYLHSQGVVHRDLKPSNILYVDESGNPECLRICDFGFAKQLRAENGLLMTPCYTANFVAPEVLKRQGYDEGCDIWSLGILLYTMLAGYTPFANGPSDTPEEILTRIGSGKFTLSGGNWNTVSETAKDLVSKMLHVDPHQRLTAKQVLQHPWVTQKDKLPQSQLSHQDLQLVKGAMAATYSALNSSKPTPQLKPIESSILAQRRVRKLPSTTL
Data set [16] deals with T1, Vascular endothelial growth factor receptor 2. Kind of data set: Inhibition of VEGFR2 in HUVEC cells assessed as reduction in Akt phosphorylation at 20 to 40 nM incubated for 48 hrs by Western blot analysis. Format: cell-based. Summed up: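 HUVECs were maintained in 1640 medium with 10% FBS. They were treated with graded concentrations for 48 h, PBS-washed and lysed in RIPA buffer. Immunoblots were probed for total and phospho VEGFR2, STAT3, Akt, Erk1 and Src, each at 1:1000. β-actin served as loading control.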
In general terms: A western blot detects proteins with antibodies after separation by electrophoresis.

Data set [17] has as its target Tyrosine-protein kinase ZAP-70 (Homo sapiens) (UniProt P43403). Kind of data set: Inhibition of recombinant human full length ZAP70 at 1 uM using poly(Glu, Tyr) 4:1 as substrate incubated for 40 mins in presence of [gamma-33P]-ATP by scintillation counting method relative to control.
The target in data set [18] is Tyrosine-protein kinase FRK (Homo sapiens) (UniProt P42685). Kind of data set: Inhibition of recombinant human PTK5 (218 to end residues) at 1 uM using GGEEEEYFELVKKKK as substrate incubated for 40 mins in presence of [gamma-33P]-ATP by scintillation counting method relative to control.
Data set [19] relates to HeLa. Put plainly: Inhibition of colony formation in human HeLa cells at 80 nM incubated for 5 days by crystal violet staining based light microscopy. Format: functional, cell-based. Summed up: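 4 × 10^3 cells per well were cultured with graded concentrations for 5 days. Cells were then fixed with 20% methanol, stained with 0.5% crystal violet and photographed by light microscopy.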

Data set [20] deals with HeLa. Kind of data set: Antiproliferative activity against human HeLa cells assessed as reduction in cell viability at 80 nM incubated for 48 hrs by EdU staining based laser scanning confocal microscopy. Format: functional. In short, it runs like this: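 Cells, 5×10^4, were seeded in 24-well plates and treated for 48 h. They were then labeled using an EdU Apollo 488 imaging kit with Hoechst 33342 nuclear stain and imaged by laser scanning confocal microscopy. Percent EdU-positive cells = EdU-positive/Hoechst-stained × 100%.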

The test system of the next data set is SiHa. Put plainly: Induction of apoptosis in human SiHa cells assessed as decrease in Bcl2 expression at 40 nM incubated for 48 hrs by Western blot analysis. Type of data set: functional, cell-based. Summed up:
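Cancer cells were exposed to graded concentrations for 48 h, washed three times in PBS and lysed in RIPA buffer. Immunoblots were probed with anti-Rb, anti-phospho-Rb, anti-Ki67 and anti-Bcl-2, each at 1:1000. β-actin served as loading control.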

2 compounds from ChEMBL document CHEMBL4406821, “Novel dual inhibitors targeting CDK4 and VEGFR2 synergistically suppressed cancer progression and angiogenesis” (Eur J Med Chem, 2019) can be followed below.

Calls of active or inactive are those of the source. No cut-off for these calls is given here.

Dual specificity mitogen-activated protein kinase kinase 7 (Homo sapiens), sequence (O14733 whole entry): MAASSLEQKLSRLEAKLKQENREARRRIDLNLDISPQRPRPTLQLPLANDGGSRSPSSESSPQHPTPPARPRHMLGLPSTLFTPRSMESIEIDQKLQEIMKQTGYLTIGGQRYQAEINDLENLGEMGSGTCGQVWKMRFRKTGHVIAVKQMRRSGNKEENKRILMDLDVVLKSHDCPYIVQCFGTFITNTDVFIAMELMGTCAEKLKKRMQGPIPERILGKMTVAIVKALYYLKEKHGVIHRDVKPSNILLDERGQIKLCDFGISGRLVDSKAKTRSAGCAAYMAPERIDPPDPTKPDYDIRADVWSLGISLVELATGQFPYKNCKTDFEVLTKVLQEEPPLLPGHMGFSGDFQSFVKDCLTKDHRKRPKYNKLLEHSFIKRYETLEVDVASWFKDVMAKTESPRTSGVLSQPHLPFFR
Tyrosine-protein kinase ZAP-70 (Homo sapiens), sequence (P43403 whole entry): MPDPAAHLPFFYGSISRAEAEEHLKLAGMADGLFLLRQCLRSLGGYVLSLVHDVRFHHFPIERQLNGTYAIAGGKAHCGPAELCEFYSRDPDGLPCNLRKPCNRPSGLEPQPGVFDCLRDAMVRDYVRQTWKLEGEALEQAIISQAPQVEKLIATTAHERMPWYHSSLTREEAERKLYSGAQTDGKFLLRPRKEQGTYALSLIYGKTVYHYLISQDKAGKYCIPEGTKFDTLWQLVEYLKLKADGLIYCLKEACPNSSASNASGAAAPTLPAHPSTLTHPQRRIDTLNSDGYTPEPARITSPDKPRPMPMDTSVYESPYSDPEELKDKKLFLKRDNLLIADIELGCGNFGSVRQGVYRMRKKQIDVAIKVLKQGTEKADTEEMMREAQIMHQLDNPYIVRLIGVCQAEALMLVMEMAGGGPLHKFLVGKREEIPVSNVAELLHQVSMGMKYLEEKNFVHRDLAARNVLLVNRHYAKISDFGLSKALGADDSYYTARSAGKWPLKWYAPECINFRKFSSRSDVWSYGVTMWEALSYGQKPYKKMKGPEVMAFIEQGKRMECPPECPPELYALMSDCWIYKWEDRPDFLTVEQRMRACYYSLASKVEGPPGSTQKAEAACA
Mitogen-activated protein kinase 1 (Homo sapiens), sequence (P28482 whole entry): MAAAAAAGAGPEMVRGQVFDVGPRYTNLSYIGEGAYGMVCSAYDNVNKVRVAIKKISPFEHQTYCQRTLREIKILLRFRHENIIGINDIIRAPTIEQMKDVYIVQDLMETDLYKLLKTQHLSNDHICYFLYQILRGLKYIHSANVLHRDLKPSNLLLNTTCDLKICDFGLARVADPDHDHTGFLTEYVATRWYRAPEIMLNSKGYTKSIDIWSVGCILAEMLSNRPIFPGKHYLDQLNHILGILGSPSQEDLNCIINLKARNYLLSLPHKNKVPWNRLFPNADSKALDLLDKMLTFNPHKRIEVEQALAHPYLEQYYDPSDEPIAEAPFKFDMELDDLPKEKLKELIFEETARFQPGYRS

`Cc1ccc(NC(=O)C2(C(=O)Nc3ccc(Nc4ncc(F)c(-c5cc(F)c6nc(C)n(C(C)C)c6c5)n4)cc3)CC2)cc1`: the inhibition (commonly how much of the control response was suppressed) in [1] is 5%; in [2], 76%; in [3] it was 46%; in data set [5] it was 11%; in [6] it was 8%; in [7], 63%. The inhibition worked out at 1% in [8]; 13% in data set [9]; 0% in data set [10]; 8% in [11]; 33% in data set [14]; 0% in data set [15]. Further, the inhibition in data set [17] was found to be 11%; in data set [18], 10%. Besides, the IC50 (in general, the point on the concentration scale where inhibition reaches its midpoint) in data set [4] is 46 nM. In addition, the outcome in the data set with HeLa [12] was Active. For the same compound, the logP (usually a log measure of how a compound divides between an organic and an aqueous phase) in data set [13] is 2.53. The inhibition entry in data set [16] is “Active”.
On to `COc1cc2nccc(Oc3ccc(NC(=O)C4(C(=O)Nc5ccc(F)cc5)CC4)cc3)c2cc1OC` [CABOZANTINIB], for which the inhibition result with HeLa [19] and in the data set on HeLa [20] was “Active” throughout. In the data set on SiHa, the outcome was Active.
